Assay results from different studies.
Protocols differ between the studies behind these lines.
MMP1: Interstitial collagenase (MMP1, Homo sapiens, UniProt P03956)
CASP9: Caspase-9 (CASP9, Homo sapiens, UniProt P55211)
PPARA: Peroxisome proliferator-activated receptor alpha (PPARA, Homo sapiens, UniProt Q07869)

N=C(N)c1ccc2cc(OC(=O)c3ccc(N=C(N)N)cc3)ccc2c1
inhibition (MMP1; enzyme activity, inhibitor; 10 µM): 0%

C#Cc1n[nH]c2c(-c3cn([C@@H](C)c4ccccn4)c(=O)[nH]c3=O)cc(F)cc12
inhibition (TRAF2 and NCK-interacting protein kinase (TNIK, Homo sapiens, UniProt Q9UKE5); enzyme activity, inhibitor; 0.1 µM): -0.3%

O=C(Nc1cccnn1)N1CCN([C@@H]2CCOc3cc(C(F)(F)F)ccc32)CC1
inhibition (Corticotropin-releasing factor receptor 1 (CRHR1, Homo sapiens, UniProt P34998); ligand displacement; 20 µM): -62%

CN1CCN(c2ccc(Nc3nccc(-c4cccc([N+](=O)[O-])c4)n3)cc2C(F)(F)F)CC1
remaining binding (Calcium-dependent protein kinase 1 (CDPK1, Plasmodium falciparum, UniProt P62344); binding; 10 µM): 4.2%

Cc1ncc(C)n2nc(/C=C/c3nc(N4CCCC4)cc(N4CCOCC4)n3)nc12
inhibition (CASP9; enzyme activity, inhibitor; 10 µM): 11%

COc1cc(Nc2ncc(F)c(Nc3ccc4c(n3)NC(=O)C(C)(C)O4)n2)cc(OC)c1OC
inhibition (Serine/threonine-protein kinase OSR1 (OXSR1, Homo sapiens, UniProt O95747); binding, competition with immobilised ligand; 10 µM): 71%

O=C(O)C(F)(F)C(F)(F)C(F)(F)C(F)(F)C(F)(F)C(F)(F)F
Emax (PPARA; reporter gene, agonist, luciferase; COS-7): 113%

Clc1cccc(-c2c[nH]c3ncnc(N4CCOCC4)c23)c1
ΔTm (Serine/threonine-protein kinase 4 (STK4, Homo sapiens, UniProt Q13043); thermal stability, DSF; 20 µM): > 8 °C

O=S(=O)(O)C(F)(F)C(F)(F)OC(F)(C(F)(F)F)C(F)(F)OC(F)C(F)(F)F (stereo not shown)
Emax (PPARA; reporter gene, agonist, luciferase): 28%

COc1ncccc1-c1cnn2ccc(N3CCN(C(=O)OC(C)C)CC3)nc12
remaining binding (Myosin-IIIa (MYO3A, Homo sapiens, UniProt Q8NEV4); binding, competition with immobilised ligand; 1 µM): 95%

Nc1ncc(-c2nc(N3CCOCC3)nc(N3CCOCC3)n2)c(C(F)F)n1
remaining binding (Hepatocyte growth factor receptor (MET, Homo sapiens, UniProt P08581, M1250T); cell-free assay, competition with immobilised ligand; 10 µM): 100%

COc1ccc(S(=O)(=O)N(CC(=O)NO)CC(C)C)cc1
inhibition (MMP1; enzyme activity, inhibitor; 0.1 µM): 2%

Cc1nn(C)cc1-c1nc2c(N3CCN(Cc4ccc(Cl)cc4)CC3)c(Cl)cnc2[nH]1
remaining binding (Serine/threonine-protein kinase 36 (STK36, Homo sapiens, UniProt Q9NRP7); binding, competition with immobilised ligand; 1 µM): 74%

O=C(O)C(F)(F)C(F)(F)C(F)(F)C(F)(F)C(F)(F)C(F)(F)C(F)(F)F
Emax (PPARA; reporter gene, agonist, luciferase; COS-7): 92%

CN(C)C(=O)COC(=O)Cc1ccc(OC(=O)c2ccc(NC(=N)N)cc2)cc1
inhibition (CASP9; enzyme activity, inhibitor; 10 µM): 0%

C#Cc1n[nH]c2c(-c3cn([C@@H](C)c4ccccc4)c(=O)[nH]c3=O)cc(F)cc12
inhibition (Inactive tyrosine-protein kinase PEAK1 (PEAK1, Homo sapiens, UniProt Q9H792); enzyme activity, inhibitor; 0.1 µM): 6.5%
